Experimental data: paper PMC3334839 (The Journal of Neuroscience, 2012)
Substitutions are numbered along the chain they refer to.

Key:
[1] = test system: native GlyRs in cultured spinal neurons; experiment: Whole-cell patch-clamp of Gly-activated current; assay type: cell-based, rat; settings: for average percent potentiation of IGly: concentration-response (Fig. 1E), EC2 Gly
Outline: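 Spinal cords from postnatal day 0 rats, papain-dissociated (20 U/ml, 37°C, 40 min). Plated at 300,000 cells/ml on poly-d-lysine in MEM/10% FBS, cultured ≥10 d, washed 30 min in external solution. Whole-cell, −60 mV, 20–22°C.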

human α1 GlyR = biological target: T1, human α1 GlyR (Homo sapiens, UniProt P23415); experiment: cell-based; assay type: cell-based; settings: for average percent potentiation of IGly: concentration-response (Fig. 1E)
T1 sequence (P23415 29-457): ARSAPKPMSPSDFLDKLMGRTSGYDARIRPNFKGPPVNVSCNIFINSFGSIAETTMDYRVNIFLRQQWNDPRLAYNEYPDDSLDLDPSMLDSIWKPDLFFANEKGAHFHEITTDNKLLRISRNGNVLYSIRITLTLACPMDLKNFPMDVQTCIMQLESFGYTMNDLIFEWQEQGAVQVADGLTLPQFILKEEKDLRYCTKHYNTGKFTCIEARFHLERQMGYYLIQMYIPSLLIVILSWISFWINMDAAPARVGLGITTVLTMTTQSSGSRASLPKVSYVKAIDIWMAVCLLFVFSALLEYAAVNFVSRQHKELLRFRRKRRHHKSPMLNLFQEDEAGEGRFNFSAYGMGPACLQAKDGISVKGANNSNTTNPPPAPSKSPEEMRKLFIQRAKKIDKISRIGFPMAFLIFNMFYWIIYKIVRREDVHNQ

α1β1 GlyRs = α1β1 GlyRs (Homo sapiens, UniProt P23415); assay type: cell-based
[2] = biological target: T2, G254A mutant human α1 GlyR (Homo sapiens, UniProt P23415, G282A); experiment: Whole-cell patch-clamp of IGly in HEK-293 cells expressing G254A mutant α1 GlyRs; assay type: cell-based; settings: AEA 5 min sustained incubation
T2 sequence (P23415 29-457 G282A): T1 sequence (P23415 29-457) with G254A

CB1 receptors = settings: read-out: binding affinity (Ki) for CB1 receptors; ref Pertwee, 2000; cited from earlier work
rat α2 GlyR = biological target: T3, rat α2 GlyR (Rattus norvegicus, UniProt P22771); experiment: Whole-cell patch-clamp of IGly in HEK-293 cells expressing α2 GlyRs; assay type: cell-based; settings: 10 μM AEA, 5 min sustained, EC2 Gly (20 μM), wild-type α2
T3 sequence (P22771 28-452): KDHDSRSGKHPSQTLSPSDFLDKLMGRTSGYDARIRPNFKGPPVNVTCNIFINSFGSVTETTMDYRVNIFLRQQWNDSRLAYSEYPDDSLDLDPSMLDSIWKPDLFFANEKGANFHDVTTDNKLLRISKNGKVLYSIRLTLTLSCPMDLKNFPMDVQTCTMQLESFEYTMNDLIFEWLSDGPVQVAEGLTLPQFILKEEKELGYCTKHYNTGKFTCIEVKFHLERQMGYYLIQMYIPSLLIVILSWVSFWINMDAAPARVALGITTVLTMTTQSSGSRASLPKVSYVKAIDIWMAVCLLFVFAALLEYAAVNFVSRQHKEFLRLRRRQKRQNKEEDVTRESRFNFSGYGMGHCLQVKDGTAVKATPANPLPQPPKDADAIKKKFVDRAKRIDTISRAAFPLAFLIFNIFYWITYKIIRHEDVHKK

human 5-HT3A receptor = biological target: T4, human 5-HT3A receptor (Homo sapiens, UniProt P46098); assay type: cell-based
T4 sequence (P46098 24-478): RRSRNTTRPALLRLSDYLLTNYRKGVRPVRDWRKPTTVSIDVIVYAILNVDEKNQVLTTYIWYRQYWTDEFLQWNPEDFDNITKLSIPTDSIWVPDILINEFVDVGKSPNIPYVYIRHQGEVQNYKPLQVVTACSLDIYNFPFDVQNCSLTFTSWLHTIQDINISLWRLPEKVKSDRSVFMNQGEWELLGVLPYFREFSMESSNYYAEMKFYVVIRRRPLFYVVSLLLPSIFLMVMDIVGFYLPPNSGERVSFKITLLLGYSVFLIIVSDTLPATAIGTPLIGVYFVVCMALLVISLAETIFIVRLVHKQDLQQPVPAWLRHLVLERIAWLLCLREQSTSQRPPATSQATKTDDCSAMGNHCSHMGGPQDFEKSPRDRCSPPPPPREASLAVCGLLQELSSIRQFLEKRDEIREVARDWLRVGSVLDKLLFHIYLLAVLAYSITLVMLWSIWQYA
Outline: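 Human 5-HT3A receptors (wild-type or point mutant made by site-directed mutagenesis) transfected into HEK-293 cells. Cells recorded 2 d later, trypsin/EDTA-treated 2 h before, lifted, superfused with HEPES-buffered saline (pH 7.4). Whole-cell, CsCl pipette, −60 mV, 20–22°C. 5-HT 30 μM pulses before, during and after continuous 5 min test compound (0.1 μM) incubation; 5–7 cells, mean ± SE.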

α1β1 GlyRs, sequence (P48167 23-497 partner, one chain of several): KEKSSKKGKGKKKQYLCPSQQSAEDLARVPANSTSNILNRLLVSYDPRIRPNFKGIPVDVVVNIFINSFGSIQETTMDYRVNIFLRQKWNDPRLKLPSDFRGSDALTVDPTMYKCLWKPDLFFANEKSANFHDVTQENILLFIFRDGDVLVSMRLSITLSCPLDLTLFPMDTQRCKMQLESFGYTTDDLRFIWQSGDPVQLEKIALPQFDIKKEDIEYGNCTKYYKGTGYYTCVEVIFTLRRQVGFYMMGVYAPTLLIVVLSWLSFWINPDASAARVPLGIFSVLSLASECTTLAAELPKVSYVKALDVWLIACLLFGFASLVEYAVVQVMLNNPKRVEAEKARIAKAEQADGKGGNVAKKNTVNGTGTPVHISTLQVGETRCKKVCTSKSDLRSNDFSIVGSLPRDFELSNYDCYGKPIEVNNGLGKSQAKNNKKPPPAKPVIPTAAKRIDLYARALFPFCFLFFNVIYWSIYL

## CCCCC/C=C\C/C=C\C/C=C\C/C=C\CCCC(=O)NCCO [AEA, anandamide]
[1]; 1 μM AEA sustained application
  time to maximal potentiation of IGly: 5 min
[1]; 1 μM AEA, 5 min sustained application, EC2 Gly (Fig. 1C)
  average percentage potentiation of IGly: 86 ± 24%
[1]; 1 μM AEA, after 1 min of AEA exposure, neurons
  percentage potentiation of IGly, initial value: 6 ± 6%
[1]; 1 μM AEA
  average percent potentiation of IGly: 79 ± 19%
[1]; 3 μM AEA
  average percent potentiation of IGly: 236 ± 52%
[1]; 10 μM AEA
  average percent potentiation of IGly: 636 ± 87%
[1]; 30 μM AEA
  average percent potentiation of IGly: 800 ± 71%
Human α1 GlyR
  EC50: 4.2 ± 1.95 µM
Human α1 GlyR; 1 μM AEA sustained application, α1 homomeric
  time to maximal potentiation of IGly: 5 min
Human α1 GlyR; 1 μM AEA, 5 min sustained application, EC2 Gly, α1 (Fig. 1C)
  average percentage potentiation of IGly: 97 ± 16%
Human α1 GlyR; 1 μM AEA, after 1 min of AEA exposure, HEK-293 cells
  percentage potentiation of IGly, initial value: 3 ± 1%
Human α1 GlyR; 1 μM AEA, EC2 Gly
  average percent potentiation of IGly: 91 ± 9%
Human α1 GlyR; 3 μM AEA, EC2 Gly
  average percent potentiation of IGly: 311 ± 86%
Human α1 GlyR; 10 μM AEA simultaneously applied only with Gly, wild-type α1
  AEA-induced potentiation of IGly, simultaneous application: 108 ± 15%
Human α1 GlyR; 10 μM AEA, Gly 30 μM
  average percentage potentiation of IGly: 102 ± 49%
Human α1 GlyR; 10 μM AEA, Gly 100 μM
  average percentage potentiation of IGly: 24 ± 6%
Human α1 GlyR; 10 μM AEA, Gly 10 μM
  average percent potentiation of IGly: 712 ± 96%
Human α1 GlyR; 30 μM AEA, EC2 Gly
  average percent potentiation of IGly: 824 ± 278%
Human α1 GlyR; AEA applied continuously for 5 min with intermittent Gly
  maximal potentiation of α1 GlyRs: 700–800%
Human α1 GlyR; even at high concentrations (> 30 μM), no Gly, cell type not specified
  direct activation of current by AEA alone: did not trigger detectable current
α1β1 GlyRs; 1 μM AEA sustained application, α1β1 heteromeric
  time to maximal potentiation of IGly: 5 min
α1β1 GlyRs; 1 μM AEA, 5 min sustained application, EC2 Gly, α1β1 (Fig. 1C)
  average percentage potentiation of IGly: 85 ± 12%
[2]
  AEA-induced potentiation of IGly: 597 ± 77%
CB1 receptors
  Ki: 0.061 to 0.543 µM
Rat α2 GlyR
  average percentage potentiation of IGly: 127 ± 37%
Human 5-HT3A receptor; 0.1 μM AEA for 5 min, 5-HT 30 μM, wild-type
  effect on 5-HT-activated current: gradually developing inhibition
Human 5-HT3A receptor; continuous exposure to 0.1 μM AEA
  time to maximal inhibition of I5-HT: 5 min
